From PubChem BioAssay AID624177 (Southern Research Specialized Biocontainment Screening …, 2012)
The source made the active and inactive calls.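 Rule for the calls: active = inhibition of 30% or more at any tested concentration; inactive = the rest.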

molecular target: M18 aspartyl aminopeptidase (Plasmodium falciparum); assay: PfM18AAP aspartyl aminopeptidase inhibitors, dose response, biochemical, QFRET fluorogenic substrate, set 2 (AID 624177); conditions: recombinant PfM18AAP, H-Glu-NHMec fluorogenic substrate cleavage
In short: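 Test system: recombinant PFM18AAP enzyme; quantity: enzyme at 5 µg/mL final; times: 90 min reaction, room temperature; replication: triplicate; controls: no-enzyme background control; medium: pH 7.5 Tris, 2 mM CoCl2, 2% DMSO; compound dosing: 10 concentrations, 1:2 steps, 100–0.2 µM; reagent: fluorogenic H-Glu-NHMec peptide substrate at 0.1 mM final; signal: fluorescence at 370/460 nm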

Structure (SMILES)	IC50 [µM]
Oc1ccc(CCCNc2c3c(nc4ccccc24)CCCC3)cc1O	10.8
CN(CCCc1ccc(O)c(O)c1)c1ccnc2ccccc12	10.3
CN(CCc1ccc(O)c(O)c1)c1ccnc2cc(Cl)ccc12	8.46
Oc1cccc(CCNc2ccnc3ccccc23)c1O	16.5
Cc1cc(N(C)CCc2ccc(O)c(O)c2)c2ccccc2n1	11.9
Cc1cccc2c(N(C)CCc3ccc(O)c(O)c3)ccnc12	11.9
CN(CCc1ccc(O)c(O)c1)c1c2ccccc2nc2ccccc12	30
CN(CCc1ccc(O)c(O)c1)c1ncnc2ccccc12	7.69
Oc1ccc(CCNc2ccnc3c(F)cccc23)cc1O	9.8
Oc1ccc(CCNc2ccnc3cc(Cl)ccc23)cc1O	14.8
CCN(CCc1ccc(O)c(O)c1)c1c2ccccc2nc2ccccc12	16.9

The remaining lines, values ahead:

IC50 [µM]	Structure (SMILES)
14.5	Cc1cccc2c(NCCc3ccc(O)c(O)c3)ccnc12
4.6	Oc1ccc(C2CCN(c3ccnc4ccccc34)CC2)cc1O
8.76	CN(CCc1ccc(O)c(O)c1)c1ccnc2c(F)cccc12
47.6	CC(C)(CNc1ccnc2ccccc12)c1ccc(O)c(O)c1
16.6	CC(Cc1ccc(O)c(O)c1)Nc1ccnc2ccccc12 (centres undefined)
40.1	CN(CCCc1ccc(O)c(O)c1)c1c2ccccc2nc2ccccc12
7.32	Oc1ccc(C2CCCN(c3ccnc4ccccc34)C2)cc1O (centres undefined)
6.55	Oc1ccc(C2CCN(c3ccnc4ccccc34)C2)cc1O (centres undefined)

same assay, conditions: recombinant PfM18AAP, H-Glu-NHMec fluorogenic substrate cleavage; at 100 µM (top of the series)

Structure (SMILES)	inhibition
COc1cc(Br)c(CCNc2c3c(nc4ccccc24)CCCC3)cc1OC	inactive
COc1ccc(CCNC(=O)c2cc(C)ccc2N)cc1OC	inactive
COc1ccc(CCNc2ncnc3ccccc23)cc1OC	inactive
CCN(CCc1ccc(OC)c(OC)c1)c1c2ccccc2nc2ccccc12	inactive
COc1ccc(CCN(C)c2ncnc3ccccc23)cc1OC	inactive
COc1ccc(CCN(C)c2ccnc3c(C)cccc23)cc1OC	inactive
Nc1c2ccccc2nc2ccccc12	inactive
COc1ccc(C2CCN(c3ccnc4ccccc34)CC2)cc1OC	inactive
COc1ccc(CCN(C)c2cc(C)nc3ccccc23)cc1OC	inactive
COc1cc(Br)c(CCNc2c3ccccc3nc3ccccc23)cc1OC	inactive
COc1cc(Br)c(CCNc2ccnc3ccccc23)cc1OC	inactive

Other lines, results leading:

inhibition	Structure (SMILES)
inactive	COc1ccc(CCN(C)c2ccnc3c(F)cccc23)cc1OC
inactive	Clc1c2c(nc3ccccc13)CCCC2
inactive	COc1ccc(CCCN(C)c2c3ccccc3nc3ccccc23)cc1OC
inactive	COc1ccc(CCNc2cc(C)nc3ccccc23)cc1OC
inactive	COc1ccc(CCNc2ccnc3c(F)cccc23)cc1OC
inactive	CCOc1ccc2nccc(N(C)CCc3ccc(OC)c(OC)c3)c2c1
inactive	COc1ccc(CCCNc2c3c(nc4ccccc24)CCCC3)cc1OC
inactive	COc1ccc(CCNc2ccnc3c(C)cccc23)cc1OC
inactive	CCOc1ccc2nccc(NCCc3ccc(OC)c(OC)c3)c2c1
inactive	COc1ccc(CCN(C)c2ccnc3cc(Cl)ccc23)cc1OC
inactive	COc1ccc(CCN(C)c2c3ccccc3nc3ccccc23)cc1OC
inactive	COc1ccc(CCNc2ccnc3cc(Cl)ccc23)cc1OC
inactive	COc1ccc(CCNc2c3c(nc4ccc(C)cc24)CCCC3)cc1OC
inactive	COc1ccc(C2CCN(c3ccnc4ccccc34)C2)cc1OC (centres undefined)
